Most compounds without a hit are left out; they make up all but 4.7% or so of the library.
IMP-1 inh: inhibitors of Pseudomonas aeruginosa IMP-1 metallo-beta-lactamase | purified IMP-1, nitrocefin hydrolysis, epi-absorbance fluorescence | inhibition, % at 5.6 µM | 290,000 tested, 0.45% active;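 active = inhibition above the mean plus 3 SD of all compounds in the same screening run, cut at about 4.5% in these data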
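System: Purified IMP-1 | Read-out basis: Percent enzyme inhibition | Controls: IMP-1 with DMSO as 0%, enzyme-free DMSO as 100% | Replicates: One well per compound | Doses: 5.6 µM nominal single concentration | Detection: Epi-absorbance fluorescence, 480 nm excitation, 530 nm emission | Incubation: 25 °C, 15 min preincubation, 25 min reaction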
aSyn 5UTR inh: MLPCN primary screen, SNCA 5' untranslated region. alpha-synuclein 5'UTR reporter, inhibitor activity. inhibition, % (tested at 7.5 µM). 300,000 tested, 0.82% active. AID 1813; in the data active = inhibition above about 60%;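 also: H4 neuroglioblastoma cells stably carrying SNCA 5'UTR luciferase fusion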
Mdm2 MdmX PPI: human Mdm2/MdmX binding inhibition | O15151+Q00987 | SaOS-2 split-luciferase Mdm2/MdmX complementation, luminescence | inhibition, % at 8 µM | 330,000 tested, 3% active;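 active = inhibition of at least 50% at 8 µM in the primary screen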
Target sequence (O15151 whole entry, looked up): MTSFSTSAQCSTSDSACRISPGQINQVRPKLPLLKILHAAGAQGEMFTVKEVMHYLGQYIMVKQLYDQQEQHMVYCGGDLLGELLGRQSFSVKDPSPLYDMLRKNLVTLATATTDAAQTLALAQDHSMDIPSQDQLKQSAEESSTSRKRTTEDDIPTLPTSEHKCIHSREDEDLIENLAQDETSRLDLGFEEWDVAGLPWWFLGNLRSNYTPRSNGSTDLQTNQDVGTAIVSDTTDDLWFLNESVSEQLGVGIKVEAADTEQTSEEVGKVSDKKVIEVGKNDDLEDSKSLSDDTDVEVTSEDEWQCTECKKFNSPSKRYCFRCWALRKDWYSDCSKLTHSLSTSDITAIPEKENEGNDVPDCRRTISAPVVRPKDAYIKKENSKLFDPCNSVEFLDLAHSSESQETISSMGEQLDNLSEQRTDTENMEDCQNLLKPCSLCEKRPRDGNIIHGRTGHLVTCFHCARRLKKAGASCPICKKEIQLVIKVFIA
Target sequence (Q00987 whole entry, looked up): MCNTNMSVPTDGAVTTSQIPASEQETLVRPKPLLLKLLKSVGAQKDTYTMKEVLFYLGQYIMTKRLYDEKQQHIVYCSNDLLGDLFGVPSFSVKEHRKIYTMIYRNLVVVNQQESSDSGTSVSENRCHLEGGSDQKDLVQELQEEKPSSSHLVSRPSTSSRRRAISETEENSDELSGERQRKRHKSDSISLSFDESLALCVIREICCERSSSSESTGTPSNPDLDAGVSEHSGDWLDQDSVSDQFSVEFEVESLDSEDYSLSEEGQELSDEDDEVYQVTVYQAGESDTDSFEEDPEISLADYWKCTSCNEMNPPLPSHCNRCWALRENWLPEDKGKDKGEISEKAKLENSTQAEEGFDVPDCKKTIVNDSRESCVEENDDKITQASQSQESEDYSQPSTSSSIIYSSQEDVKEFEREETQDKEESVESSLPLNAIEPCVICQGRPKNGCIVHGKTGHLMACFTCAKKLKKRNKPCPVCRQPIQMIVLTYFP
VIM-2 inhibitor: blocks Pseudomonas aeruginosa VIM-2 metallo-beta-lactamase; purified VIM-2, nitrocefin hydrolysis, epi-absorbance fluorescence; inhibition, % at 5.6 µM; 290,000 tested, 0.89% active;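 active = inhibition above the mean of all tested compounds plus 3 SD, cutoff set per screening run, cut at about 7.5% in these data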;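 also: red hydrolysis product quenches plate fluorescence so inhibitors raise well fluorescence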
697 NFkB inh: inhibitors of the PMA/ionomycin-induced NF-kB reporter in 697 B cells | 697 B-cell NF-kB luciferase reporter, 16 h | inhibition, % at 4 µM | 330,000 tested, 0.33% active | AID 435022; in the data active = inhibition above about 35%
Jurkat NFkB inh: lowers PMA/ionomycin-induced NF-kB signal in Jurkat cells; PMA/ionomycin-induced NF-kB luciferase reporter, luminescence; inhibition, % at 4 µM; 330,000 tested, 0.53% active; in the data active = inhibition above about 50%
A number is an active result.

`COCCn1c(=N)c(S(=O)(=O)c2ccc(F)cc2)cc2c(=O)n3cccc(C)c3nc21` gave IMP-1 inh inactive, aSyn 5UTR inh inactive, Mdm2 MdmX PPI inactive, VIM-2 inhibitor 8.9, 697 NFkB inh inactive and Jurkat NFkB inh inactive.
`CCc1cc2c(=O)n(Cc3ccco3)c(SCC(=O)N3CCCc4ccccc43)nc2s1` gave IMP-1 inh 6.0, aSyn 5UTR inh inactive, Mdm2 MdmX PPI inactive, VIM-2 inhibitor inactive, 697 NFkB inh inactive and Jurkat NFkB inh inactive.
Screening COc1ccc(C)c2sc(N(CCCN(C)C)C(=O)c3ccc(S(=O)(=O)N4CCc5ccccc5C4)cc3)nc12 returned aSyn 5UTR inh 91.
CCNc1ccc(Br)cc(C(=O)/C=C/c2ccc(Cl)cc2)c1=O was read as IMP-1 inh 4.5, aSyn 5UTR inh inactive, Mdm2 MdmX PPI inactive, VIM-2 inhibitor inactive, 697 NFkB inh inactive and Jurkat NFkB inh inactive.
COCCCNc1nc(N)c([N+](=O)[O-])c(NC2CCCCC2)n1 was read as IMP-1 inh inactive, aSyn 5UTR inh 90.1, Mdm2 MdmX PPI inactive, VIM-2 inhibitor inactive, 697 NFkB inh inactive and Jurkat NFkB inh inactive.
CCOC(=O)c1ccccc1N/C=C1\CCCC1=O was read as IMP-1 inh inactive, aSyn 5UTR inh inactive, Mdm2 MdmX PPI inactive, VIM-2 inhibitor 12.1, 697 NFkB inh inactive and Jurkat NFkB inh inactive.
Screening CC(C)c1ccc(-n2c(-c3ccccc3)c[n+]3c2CCc2ccccc2-3)cc1 returned IMP-1 inh inactive, aSyn 5UTR inh 78.2 and VIM-2 inhibitor inactive.
O=C(/C=C/Nc1ccccc1O)c1ccco1 was read as IMP-1 inh inactive, aSyn 5UTR inh inactive, Mdm2 MdmX PPI inactive, VIM-2 inhibitor inactive, 697 NFkB inh inactive and Jurkat NFkB inh inactive.
`COc1cc(OC)cc(C(=O)N[C@H](C(=O)Nc2nnc(C3CC3)s2)C(C)C)c1` gave IMP-1 inh inactive, aSyn 5UTR inh inactive, Mdm2 MdmX PPI inactive, VIM-2 inhibitor inactive, 697 NFkB inh inactive and Jurkat NFkB inh inactive.
Screening COc1ccsc1NC(=O)OCc1ccc(Cl)cc1 returned IMP-1 inh inactive, aSyn 5UTR inh inactive, Mdm2 MdmX PPI inactive, VIM-2 inhibitor inactive, 697 NFkB inh inactive and Jurkat NFkB inh inactive.
`CC(NC(=O)COC(=O)CNC(=O)C1CCCCC1)c1ccccc1` (stereo unspecified) gave Mdm2 MdmX PPI inactive, 697 NFkB inh inactive and Jurkat NFkB inh inactive.
Screening CC(NCc1cccc(OCc2ccccc2)c1)C(O)c1ccccc1 (stereo unspecified) returned IMP-1 inh inactive, aSyn 5UTR inh inactive, Mdm2 MdmX PPI inactive, VIM-2 inhibitor inactive, 697 NFkB inh inactive and Jurkat NFkB inh inactive.
Screening N#Cc1sc2nc3c(cc2c1N)CCCC3 returned IMP-1 inh 17, aSyn 5UTR inh inactive, Mdm2 MdmX PPI inactive, VIM-2 inhibitor inactive, 697 NFkB inh inactive and Jurkat NFkB inh inactive.
Screening O=C(O)[C@@H]1CCCC[C@@H]1C(=O)N1CCc2ccccc2C1CN1C(=O)c2ccccc2C1=O (stereo partly specified) returned IMP-1 inh inactive, aSyn 5UTR inh 67.7, Mdm2 MdmX PPI inactive, VIM-2 inhibitor inactive, 697 NFkB inh inactive and Jurkat NFkB inh inactive.
`CC(=O)c1c(C)[nH]c(C(=O)Nc2cccc(S(=O)(=O)N(C)c3ccccc3)c2)c1C` gave IMP-1 inh inactive, aSyn 5UTR inh inactive, Mdm2 MdmX PPI inactive, VIM-2 inhibitor inactive, 697 NFkB inh inactive and Jurkat NFkB inh inactive.
For Cc1ccccc1NC(=O)c1cnc2ccccn2c1=O the results were IMP-1 inh inactive, aSyn 5UTR inh 61.8, Mdm2 MdmX PPI inactive, VIM-2 inhibitor inactive, 697 NFkB inh inactive and Jurkat NFkB inh inactive.
Nc1cc(=O)[nH]c(SCCSc2ccccc2F)n1 was read as IMP-1 inh inactive, aSyn 5UTR inh 67, Mdm2 MdmX PPI inactive, VIM-2 inhibitor inactive, 697 NFkB inh inactive and Jurkat NFkB inh inactive.
For Cc1ccc(C(=O)Nc2ccc3c(c2)OCCO3)c(Cl)c1 the results were IMP-1 inh inactive, aSyn 5UTR inh 79.7, Mdm2 MdmX PPI inactive, VIM-2 inhibitor inactive, 697 NFkB inh inactive and Jurkat NFkB inh inactive.
Nc1nc2ccccc2n1C(=O)c1cccs1 was read as IMP-1 inh inactive, aSyn 5UTR inh inactive, Mdm2 MdmX PPI inactive, VIM-2 inhibitor inactive, 697 NFkB inh inactive and Jurkat NFkB inh inactive.
N#Cc1c(C(F)(F)F)cc(-c2cccc(Cl)c2)[nH]c1=O was read as IMP-1 inh inactive, aSyn 5UTR inh inactive, Mdm2 MdmX PPI inactive, VIM-2 inhibitor 8.7, 697 NFkB inh inactive and Jurkat NFkB inh inactive.
`Cc1ccc(-n2nc3c(=O)n(CCCC(=O)NCc4cccc(F)c4)nc(C)c3c2C)cc1` gave IMP-1 inh inactive, aSyn 5UTR inh inactive, Mdm2 MdmX PPI inactive, VIM-2 inhibitor inactive, 697 NFkB inh inactive and Jurkat NFkB inh inactive.
Screening CCc1cc2c(=O)n(Cc3ccco3)c(SCC(=O)NCC3CCCO3)nc2s1 (stereo unspecified) returned IMP-1 inh inactive, aSyn 5UTR inh inactive, Mdm2 MdmX PPI inactive, VIM-2 inhibitor inactive, 697 NFkB inh inactive and Jurkat NFkB inh inactive.
For CCC1Oc2ccccc2N(CC(=O)NCCN2CCc3ccccc3C2)C1=O (stereo unspecified) the results were IMP-1 inh inactive, aSyn 5UTR inh inactive, Mdm2 MdmX PPI inactive, VIM-2 inhibitor inactive, 697 NFkB inh inactive and Jurkat NFkB inh inactive.
For Cc1nnc(NC(=O)CSc2nnc(CNC(=O)c3ccc(S(=O)(=O)N(C)C)cc3)o2)s1 the results were IMP-1 inh inactive, aSyn 5UTR inh inactive, Mdm2 MdmX PPI inactive, VIM-2 inhibitor inactive, 697 NFkB inh inactive and Jurkat NFkB inh inactive.
`CC(C)CCNc1nc(N)c([N+](=O)[O-])c(NCC2CCCO2)n1` (stereo unspecified) gave IMP-1 inh inactive, aSyn 5UTR inh 61.6, Mdm2 MdmX PPI inactive, VIM-2 inhibitor inactive, 697 NFkB inh inactive and Jurkat NFkB inh inactive.
c1ccc(C2=Nn3c(nnc3-c3ccco3)SC2)cc1 was read as IMP-1 inh inactive, aSyn 5UTR inh inactive, Mdm2 MdmX PPI inactive, VIM-2 inhibitor 8.3, 697 NFkB inh inactive and Jurkat NFkB inh inactive.
For Cn1cccc1/C=C1\Cc2ccccc2C1=O the results were IMP-1 inh inactive, aSyn 5UTR inh inactive, Mdm2 MdmX PPI inactive, VIM-2 inhibitor inactive, 697 NFkB inh inactive and Jurkat NFkB inh inactive.
Cc1ccc(N2CC(C)Cn3c2nc2c3c(=O)[nH]c(=O)n2C)cc1C (stereo unspecified) was read as IMP-1 inh inactive, aSyn 5UTR inh inactive, Mdm2 MdmX PPI inactive, VIM-2 inhibitor 8.7, 697 NFkB inh inactive and Jurkat NFkB inh inactive.
`CCOc1ccc(NS(=O)(=O)c2ccc(C(=O)N(C)Cc3cccc(OC)c3OC)cc2)cc1` gave IMP-1 inh inactive, aSyn 5UTR inh inactive, Mdm2 MdmX PPI inactive, VIM-2 inhibitor inactive, 697 NFkB inh inactive and Jurkat NFkB inh inactive.
Screening Cc1ccc(S(=O)(=O)N2CCN(C(=O)COC(=O)COc3cccc4c3OC(C)(C)C4)CC2)cc1 returned aSyn 5UTR inh inactive, Mdm2 MdmX PPI inactive, 697 NFkB inh inactive and Jurkat NFkB inh inactive.

Compound activity: PubChem BioAssay, several laboratories
